The text below walks through data of the RNAGym collection of RNA variant scans (doi:10.1126/science.aae0568).

Fewer inactive variants are shown than the library holds.

To fix the notation:
B1: tRNA (parent)
chain: GUUCCGUUGGCGUAAUGGUAACGCGUCUCCCUCCUAAGGAGAAGACUGCGGGUUCGAGUCCCGUACGGAACG

Variants of B1 are the subject of this data set. Briefly: yeast fitness relative to wild type (ratio to wild type); higher = fitter; tRNA-Arg(CCU), competitive growth, 37 C, YPD. Summed up:
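Start and end populations of a pooled competition were compared by 100-nucleotide paired-end sequencing of gene amplicons. The Saccharomyces cerevisiae strains carried tRNA-Arg(CCU) gene variants at the native genomic locus, synthesised with a 3% per-site mutation rate at 69 sites, and competed in YPD at 37°C for 24 hours in six parallel replicates. Darwinian fitness relative to wild type was based on the change in genotype frequencies. Genotypes required ≥ 100 starting reads, and estimates < 0.5 were set to 0.5.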
On to C61U A65U, for which the yeast fitness turned out to be 0.724.
For the variant G50C G56A G58A, the yeast fitness worked out at 0.64.
Then U54C G58A, with 0.834; and A65C G68C, with 0.778.
To C49A G63C A69G belongs at most 0.5.
Turning to C55U A65U, the yeast fitness came out at 0.794.
Then G50A G51A, with 0.645; and G50A C61A, with 0.744; and G48C C62A, with 0.771.
With C55U C61A G68A, the yeast fitness is at most 0.5.
Regarding G52A G68A, the yeast fitness stood at 0.678.
For the variant C49G G50C C62U, the yeast fitness stood at 0.539.
Turning to G50U A69C, the yeast fitness turned out to be 0.958.
To G58C C61A A69U belongs 0.55.
With U54C G68A, the yeast fitness was 0.937.
In the case of A65C A70C, the yeast fitness was found to be 1.03.
Then C49U U59C C61U, with 0.618; and C62G G63A, with 0.796.
On to G58C C66U, for which the yeast fitness is 0.982.
To U54A C61G A65U belongs at most 0.5.
Then G51C G56A, with 0.698; and G48C G52C A57C G58A C66U, with at most 0.5.
For G52A G56U, the yeast fitness worked out at 0.554.
On to C49A G56A A57U, for which the yeast fitness was at most 0.5.
With C55G A65C G67A, the yeast fitness was at most 0.5.
Then A57G C60U G68C, with 0.527; and G48C G68U, with 0.771; and G48C G68C, with 0.789.
As for C62U G67C, the yeast fitness came to 0.917.
For the variant G48A C62G C66A, the yeast fitness was at most 0.5.
Then G48A U54G, with 0.686; and U53G G56C G67C, with 0.605; and C49A C61U C62G, with at most 0.5.
To C49G G63C G68C belongs at most 0.5; to U54C C66U A69U, 0.62; to G50C C62G A70U, 0.606.
Then G48C G63C A70C, with at most 0.5.
Take C49A C55U: the yeast fitness came to 0.606.
To C55A C62G belongs 0.543; to A57U A70U, 0.69; to C62A A65U, 0.772.
As for G48A G51C C61G, the yeast fitness was 1.02.
Then A57C U64G, with 0.512.
Then G52C A57C, with 0.526; and U59A G63A, with 0.872.
To G63A G67A belongs 0.693; to C61G A69U, 0.635; to G56A A57C, 0.699.
Take G56A A57G: the yeast fitness is 0.905.
To C49G A65C belongs 0.733; to G50C U54A, 0.524; to U53G U59C C66U, at most 0.5.
Turning to C55G C61U, the yeast fitness was 0.743.
For the variant G51A G56A U59C, the yeast fitness came to 0.565.
Then C61A C62U A65U A69C, with 0.52.
Then G48C U54G C55U, with at most 0.5.
As for G52C U53C, the yeast fitness is at most 0.5.
To G58A A69U belongs 0.986.
As for G48C C61U, the yeast fitness amounted to 0.733.
For C55G G68C, the yeast fitness was found to be 0.624.
To G48A C61U A65C belongs at most 0.5.
Then C49G G68U, with 0.808; and U54C U64C, with 0.758.
Then G58C C61A A65U, with at most 0.5; and U54C C62U, with 0.815.
Turning to G52A A57C A69U, the yeast fitness came out at 0.565.
For A57C C60U A69C, the yeast fitness is at most 0.5.
On to G63C A65C C66A, for which the yeast fitness is at most 0.5.
Turning to U59A, the yeast fitness was 0.973.
To U59C belongs 1.
For U59G, the yeast fitness came to 1.01.
On to G52A A57C A65C, for which the yeast fitness came out at 0.647.
Take G50A G51C C60G: the yeast fitness is at most 0.5.
Then C55A G68C, with 0.674; and G48A C61G C62U, with at most 0.5; and C60G G68A, with 0.695.
Take U59G C66A: the yeast fitness worked out at 0.62.
With G56C C61U, the yeast fitness amounted to 0.747.
Then A57G, with 0.998; and A57U, with 0.731.
Consider A57C, for which the yeast fitness was determined as 0.62.
Take U54C C66U: the yeast fitness is 0.767.
Then G51A A69C, with 0.979.
Then G50C A69U, with 0.833; and G50C A69C, with 0.67.
Then G52C G63A A65G, with at most 0.5.
Consider G50C C55A, for which the yeast fitness worked out at 0.619.
On to G51A A70G, for which the yeast fitness stood at 0.85.
In the case of C49U A65G G67A A69U, the yeast fitness is at most 0.5.
To G48A U53G belongs 0.599.
As to U53C A69C, the yeast fitness was 0.881.
Then U53A A69U, with 0.891; and U53A A69C, with 0.622.
To C55U U64A C66A belongs at most 0.5; to C61U G68A, 0.711.
Then C61U G68C, with 0.68.
On to C61U G68U, for which the yeast fitness came out at 0.639.
To U53A G67A belongs 0.686.
Then U53A C55U, with 0.545.
For the variant U54G G63C, the yeast fitness was at most 0.5.
Consider C62U U64C, for which the yeast fitness is 1.02.
In the case of G48C G52C C55U, the yeast fitness was at most 0.5.
To G51A C60U C61U A65G A69C belongs 0.594; to C55U G58A, 0.642.
As to U59C A70G, the yeast fitness is 1.01.
To C49G G52A A57C belongs at most 0.5; to C61G G67U, 0.61.
Then U53C C66U, with 0.814; and U53A U59A, with 0.664; and U59A C66A, with 0.63.
Then G48C U64G, with 0.714; and C55U U64C, with 0.873.
A57G U64C A65C: the yeast fitness came to 0.506.
Consider C60A U64A, for which the yeast fitness was found to be 0.561.
In the case of G51A C66G, the yeast fitness came to 0.704.
To C55A G63C belongs 0.603; to G51C A65C C66U, at most 0.5; to C55U G58A U59C C62U, at most 0.5.
Then A57U U59A A65C, with at most 0.5; and G58C C62G, with 0.755.
As to U53G A65U, the yeast fitness is 0.635.
Then U53A A57C, with 0.623; and G48C G51C, with 0.591.
Regarding G63A A69C, the yeast fitness is 0.941.
Regarding G63A A69G, the yeast fitness was 0.878.
Then C55G A69U, with 0.636.
To C55G A69G belongs 0.627.
For G52C A57U C62U C66G, the yeast fitness is at most 0.5.
Then G48A G68A, with 0.998.
Then G51C U54A, with at most 0.5; and G63A A70C, with 0.973; and G63A A70U, with 0.816.
On to A57C C60A, for which the yeast fitness was at most 0.5.
Then A57G A65G C66U, with 0.65.
As for G56A U59C A65C, the yeast fitness was 0.738.
For the variant C55U C66A, the yeast fitness came out at 0.656.
Then C55U A57U, with 0.634; and A57U G68C, with 0.652.
On to C49U A57U G58C, for which the yeast fitness is at most 0.5.
As for G50A U64C, the yeast fitness worked out at 0.966.
To G48A C60G A65U belongs at most 0.5.
With C55G G56A, the yeast fitness amounted to 0.628.
To G63A A65U belongs 0.945.
Then G48C C49A U53A G56A G58C G68C, with at most 0.5; and G52C A70C, with 0.715.
Turning to G52C A70G, the yeast fitness stood at 0.637.
To C49A C60U G68C belongs at most 0.5; to C49G C60U C62U U64A, at most 0.5; to U59A C60U, 0.74.
Turning to C55A U64C, the yeast fitness came out at 0.623.
To C60G C66G A70C belongs at most 0.5.
Turning to G52C G56A, the yeast fitness is 0.689.
With A57G A69G A70G, the yeast fitness amounted to 0.704.
Then U59A A70C, with 0.741; and C62U A65U G67A, with 0.532; and C49G A57C A70G, with 0.552.
To C49A A65C belongs 0.686; to U53A G56C, at most 0.5.
As to C61G G63C G68A, the yeast fitness was at most 0.5.
Then U59G C60G, with 0.638; and U59G C60U, with 0.63.
To C61A G68A belongs 0.716; to C49G G51A, 0.637.
As to G58A C66U G67U, the yeast fitness came to 0.543.
For the variant C62A A70C, the yeast fitness was determined as 0.955.
Then C61G G63A A70U, with 0.562; and C60A G67C, with 0.654.
